{"data": "Assay results collected from several papers", "cell line": "MV4-11", "read-out": "cell growth or viability", "note": "Each line is one published result; the experiments were not run side by side."}
{"Compound": "CC[C@@H](C)[C@H](N)C(=O)N1Cc2ccccc2C1", "method": "ATP luminescence", "time": "24 h", "measurement": "IC50", "result": "1150 nM"}
{"Compound": "CC(C)Nc1ccnc(Nc2ccc(-c3ccccc3)cc2)n1", "method": "ATP luminescence", "time": "72 h", "measurement": "EC50", "result": "11900 nM"}
{"Compound": "CC(C)[C@H](N)C(=O)N1CCC[C@H]1B(O)O", "method": "ATP luminescence", "time": "5 days", "measurement": "IC50", "result": "130 nM"}
{"Compound": "COC(=O)[C@H](C)Nc1ccnc(Nc2cccc(-c3cccnc3)c2)n1", "method": "ATP luminescence", "time": "72 h", "measurement": "EC50", "result": "> 8000 nM"}
{"Compound": "O=C(O)c1ccc(CN2CCC(CN[C@@H]3C[C@H]3c3ccccc3)CC2)cc1", "method": "resazurin", "time": "96 h", "measurement": "EC50", "result": "39.6 nM"}
{"Compound": "COc1cc2nccc(Oc3ccc(NC(=O)C4(C(=O)Nc5ccc(F)cc5)CC4)cc3)c2cc1OC", "method": "trypan blue", "time": "72 h", "measurement": "IC50", "result": "12 nM"}
{"Compound": "C#CCN(C)Cc1ccccc1", "method": "resazurin", "time": "96 h", "measurement": "EC50", "result": "> 2000 nM"}
{"Compound": "COc1cc(-c2ncn(/C=C\\C(=O)OC(C)C)n2)cc(C(F)(F)F)c1", "time": "72 h", "measurement": "IC50", "result": "28 nM"}
{"Compound": "CC(C)C[C@H](NC(=O)[C@H](Cc1ccccc1)NC(=O)c1cnccn1)B(O)O", "method": "ATP luminescence", "measurement": "IC50", "result": "3.9 nM"}
{"Compound": "CN1CCN(C(=O)[C@H](CCCN[C@@H]2C[C@H]2c2ccc(F)cc2)NC(=O)c2ccc(-n3ccnn3)cc2)CC1", "method": "resazurin", "time": "96 h", "measurement": "EC50", "result": "4.2 nM"}
{"Compound": "c1cc(Nc2nccc(NC3CCCCC3)n2)cc(-c2cnccn2)c1", "method": "ATP luminescence", "time": "72 h", "measurement": "EC50", "result": "53 nM"}
{"Compound": "Cc1cc2c(cc1N1C(=O)c3cccc4c(CCCO)ccc(c34)C1=O)n(C)c(=O)n2C (racemic)", "method": "resazurin", "measurement": "GI50", "result": "2630 nM"}
{"Compound": "O=C(NC1CCC1)c1ccc2nc(-c3cccc(NS(=O)(=O)NCCN4CCCCC4)c3)cn2c1", "method": "ATP luminescence", "time": "72 h", "measurement": "IC50", "result": "4200 nM"}
{"Compound": "Cc1ncsc1-c1ccc(CNC(=O)[C@@H]2C[C@H](O)CN2C(=O)[C@@H](NC(=O)C2(F)CC2)C(C)(C)C)c(OCCc2ccc(CN3CCN(c4cc(-c5ccccc5O)nnc4N)CC3)cc2)c1", "method": "ATP luminescence", "time": "7 days", "measurement": "IC50", "result": "1700 nM"}
{"Compound": "CCNc1ccnc(Nc2cccc(-c3cccnc3)c2)n1", "method": "ATP luminescence", "time": "72 h", "measurement": "EC50", "result": "35 nM"}
{"Compound": "Nc1nc(Nc2ccc3c(c2)CC[C@@H](N2CCCC2)CC3)nn1-c1cc2c(nn1)-c1ccccc1CCC2", "method": "trypan blue", "time": "72 h", "measurement": "IC50", "result": "247 nM"}
